Publication PMC6980386 (Traffic (Copenhagen, Denmark), 2019)

What was measured:
FL huCD4 P20A = FL huCD4 P20A (Homo sapiens, UniProt P01730, P20A); test: CADA down-modulation of cellular huCD4; type: cell-based
In short: (§1)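 HEK293T cells, seeded overnight in DMEM with 10% serum, 1 mM sodium pyruvate and 0.075% NaHCO₃, were lipofected with full-length human CD4 (WT or mutant). Test compound in DMSO was added 6 h post-transfection as 1:5 serial dilutions (50–0.016 μM) for 48 h. Surface CD4 was stained with FITC/APC anti-CD4 (SK3) and read by flow cytometry. IC50 is 50% of the untreated signal, from four-parameter fits of ≥3 replicate experiments. FC is mutant/WT mean IC50.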

huCD4_1–32-YFP L11A = huCD4_1–32-YFP L11A (Homo sapiens, UniProt P01730, L11A); test: CADA inhibition of huCD4_1–32-YFP secretion; type: cell-based
In short: (§2)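 HEK293T cells were grown in DMEM with 10% FBS and 10 mM HEPES, seeded and left to adhere overnight, then transiently transfected with plasmid by Lipofectamine. Test compound was added 6 h after transfection as a 1:5 serial dilution (50 to 0.016 μM) for 48 h. Secreted YFP in the supernatant was captured on GFP-Trap magnetic beads for 1 h, washed with PBS and measured by flow cytometry. IC50 is the concentration that halves the signal relative to the untreated control, taken from a four-parameter fit of at least three replicate experiments. FC is the mutant mean IC50 divided by the WT mean IC50.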

FL huCD4 K27A = FL huCD4 K27A (Homo sapiens, UniProt P01730, K27A); test: CADA down-modulation of cellular huCD4; type: cell-based
In short: as §1

huCD4_1–32-YFP V28A = huCD4_1–32-YFP V28A (Homo sapiens, UniProt P01730, V28A); test: CADA inhibition of huCD4_1–32-YFP secretion; type: cell-based
In short: as §2

FL huCD4 K33A = FL huCD4 K33A (Homo sapiens, UniProt P01730, K33A); test: CADA down-modulation of cellular huCD4; type: cell-based; details: HEK293T, 48h
In short: as §1

huCD4_1–32-YFP A22V = huCD4_1–32-YFP A22V (Homo sapiens, UniProt P01730, A22V); test: CADA inhibition of huCD4_1–32-YFP secretion; type: cell-based
In short: (§3)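 HEK293T cells were lipofected with human CD4 residues 1–32 fused to the N-terminus of YFP (secreted, no membrane anchor). Test compound was added 6 h post-transfection as 1:5 serial dilutions (50–0.016 μM) for 48 h. Supernatant was captured on GFP-Trap magnetic beads for 1 h, washed in PBS, and YFP was read by flow cytometry. IC50 is 50% of the untreated control, from four-parameter fits of ≥3 replicate experiments. FC is mutant/WT mean IC50.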

huCD4_1–32-YFP F7A = huCD4_1–32-YFP F7A (Homo sapiens, UniProt P01730, F7A); test: CADA inhibition of huCD4_1–32-YFP secretion; type: cell-based
In short: as §3

FL huCD4 K27E = FL huCD4 K27E (Homo sapiens, UniProt P01730, K27E); test: CADA down-modulation of cellular huCD4; type: cell-based; details: HEK293T, 48h
In short: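 Transient transfection of HEK293T cells (Lipofectamine), seeded the night before. Test compound added 6 h post-transfection as a serial 1:5 dilution from 50 to 0.016 μM, then 48 h culture. Surface CD4 stained with FITC- or APC-labelled anti-human CD4 (clone SK3) and read by flow cytometry. IC50 is the concentration reducing signal to 50% of untreated control, interpolated from four-parameter curves (≥3 replicate experiments; 95% CI).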

FL huCD4 F7A = FL huCD4 F7A (Homo sapiens, UniProt P01730, F7A); test: CADA down-modulation of cellular huCD4; type: cell-based
In short: as §1

FL huCD4 R8A = FL huCD4 R8A (Homo sapiens, UniProt P01730, R8A); test: CADA down-modulation of cellular huCD4; type: cell-based; details: read-out: Cellular huCD4 IC50 (μM) Mean, HEK293T, CADA 48h
In short: as §1

sortilin = details: second substrate, proteomic study; cited from earlier work
FL huCD4 L19A = FL huCD4 L19A (Homo sapiens, UniProt P01730, L19A); test: CADA down-modulation of cellular huCD4; type: cell-based
In short: as §1

huCD4_1–32-YFP Q15A = huCD4_1–32-YFP Q15A (Homo sapiens, UniProt P01730, Q15A); test: CADA inhibition of huCD4_1–32-YFP secretion; type: cell-based
In short: as §2

huCD4_1–32-YFP Q15A;P20A = huCD4_1–32-YFP Q15A;P20A (Homo sapiens, UniProt P01730, P20A/Q15A); test: CADA inhibition of huCD4_1–32-YFP secretion; type: cell-based; details: HEK293T, 48h
In short: as §2

FL huCD4 R8K = FL huCD4 R8K (Homo sapiens, UniProt P01730, R8K); test: CADA down-modulation of cellular huCD4; type: cell-based; details: HEK293T, 48h
In short: as §1

huCD4_1–32-YFP L18A = huCD4_1–32-YFP L18A (Homo sapiens, UniProt P01730, L18A); test: CADA inhibition of huCD4_1–32-YFP secretion; type: cell-based
In short: as §2

FL huCD4 N2A = FL huCD4 N2A (Homo sapiens, UniProt P01730, N2A); test: CADA down-modulation of cellular huCD4; type: cell-based
In short: as §1

huCD4_1–32-YFP V29A = huCD4_1–32-YFP V29A (Homo sapiens, UniProt P01730, V29A); test: CADA inhibition of huCD4_1–32-YFP secretion; type: cell-based; details: + less, − more sensitive to CADA
In short: as §2

huCD4_1–32-YFP V13A = huCD4_1–32-YFP V13A (Homo sapiens, UniProt P01730, V13A); test: CADA inhibition of huCD4_1–32-YFP secretion; type: cell-based
In short: as §2

FL huCD4 L12A = FL huCD4 L12A (Homo sapiens, UniProt P01730, L12A); test: CADA down-modulation of cellular huCD4; type: cell-based
In short: as §1

truncated huCD4 D1D2 WT = truncated huCD4 D1D2 WT (Homo sapiens, UniProt P01730); test: Cell-free in vitro translation and translocation; type: biochemical
In short: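 Truncated huCD4 D1D2 (lacking glycosylation sites and membrane anchor) was made by PCR and transcribed with T7. Proteinase K protection ran 30 min on ice and was quenched with PMSF. Products were separated by SDS-PAGE and imaged by phosphor imaging. The SP-cleaved band was normalised to the matching control. Data are from 2–5 independent experiments, compared with WT by Welch t test.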

[1] = + less, − more sensitive to CADA
[2] = read-out: Cellular huCD4 IC50 (μM) Mean, HEK293T, CADA 48h
[3] = read-out: Secreted YFP IC50 (μM) Mean, HEK293T, CADA 48h

C=C1CN(S(=O)(=O)c2ccc(C)cc2)CCCN(Cc2ccccc2)CCCN(S(=O)(=O)c2ccc(C)cc2)C1 [CADA, Cyclotriazadisulfonamide]
Cellular huCD4 FC (fold change of mean IC50 relative to WT) (FL huCD4 P20A; [1]): +4.4
IC50 (FL huCD4 P20A; [2]): 2.35 µM
Secreted YFP FC (fold change of mean IC50 relative to WT) (huCD4_1–32-YFP L11A; [1]): −3.3
IC50 (huCD4_1–32-YFP L11A; [3]): 0.38 µM
Cellular huCD4 FC (fold change of mean IC50 relative to WT) (FL huCD4 K27A; [1]): +2.4
IC50 (FL huCD4 K27A; [2]): 1.3 µM
Secreted YFP FC (fold change of mean IC50 relative to WT) (huCD4_1–32-YFP V28A; [1]): −1.8
IC50 (huCD4_1–32-YFP V28A; [3]): 0.72 µM
IC50 (FL huCD4 K33A): > 50000 nM
Secreted YFP FC (fold change of mean IC50 relative to WT) (huCD4_1–32-YFP A22V; [1]): +1.2
IC50 (huCD4_1–32-YFP A22V; [3]): 1.58 µM
Secreted YFP FC (fold change of mean IC50 relative to WT) (huCD4_1–32-YFP F7A; [1]): −2.8
IC50 (huCD4_1–32-YFP F7A; [3]): 0.46 µM
sensitivity to CADA (FL huCD4 K27E): copied the alanine substitution phenotypes
Cellular huCD4 FC (fold change of mean IC50 relative to WT) (FL huCD4 F7A; [1]): −4.2
IC50 (FL huCD4 F7A; [2]): 0.13 µM
IC50 (FL huCD4 R8A): 4.2 µM
susceptibility of sortilin to CADA (sortilin): lower susceptibility to the compound as compared to huCD4
Cellular huCD4 FC (fold change of mean IC50 relative to WT) (FL huCD4 L19A; [1]): +1.9
IC50 (FL huCD4 L19A; [2]): 1.04 µM
Secreted YFP FC (fold change of mean IC50 relative to WT) (huCD4_1–32-YFP Q15A; [1]): >+39
IC50 (huCD4_1–32-YFP Q15A; [3]): > 50 µM
sensitivity to CADA (huCD4_1–32-YFP Q15A;P20A): no longer responded to CADA
sensitivity to CADA (FL huCD4 R8K): restored full sensitivity to CADA
Secreted YFP FC (fold change of mean IC50 relative to WT) (huCD4_1–32-YFP L18A; [1]): −1.9
IC50 (huCD4_1–32-YFP L18A; [3]): 0.67 µM
Cellular huCD4 FC (fold change of mean IC50 relative to WT) (FL huCD4 N2A; [1]): +1.4
IC50 (FL huCD4 N2A; [2]): 0.73 µM
Secreted YFP FC (fold change of mean IC50 relative to WT) (huCD4_1–32-YFP V29A): −1.1
Secreted YFP FC (fold change of mean IC50 relative to WT) (huCD4_1–32-YFP V13A; [1]): −2.8
IC50 (huCD4_1–32-YFP V13A; [3]): 0.46 µM
enhanced CADA sensitivity relative to WT (FL huCD4 L12A): 8 fold
Cellular huCD4 FC (fold change of mean IC50 relative to WT) (FL huCD4 L12A; [1]): −7.7
IC50 (FL huCD4 L12A; [2]): 0.07 µM
inhibition of translocation by CADA (truncated huCD4 D1D2 WT; 15 μM CADA vs DMSO, rabbit reticulocyte lysate, ovine microsomes): 75%
effect of CADA on co-translational translocation (truncated huCD4 D1D2 WT; increasing doses of CADA): dose-dependently prevented by CADA
